Reference: ChEMBL document CHEMBL1649165, “Activity profile in vitro of micafungin against Spanish clinical isolates of common and emerging species of yeasts and molds” (2009)
Values after ≈ are worked out from the molar mass of the structure shown.

Tests used:
Format in all cases: functional
Acremonium sp. = experiment: Antimicrobial activity against Acremonium sp.by broth microdilution method
Procedure, shortened: (§1)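 Clinical mould isolates, tested by broth microdilution using the AFST-EUCAST reference method for filamentous fungi. For echinocandins, the endpoint was the minimum effective concentration: the lowest drug concentration giving aberrant hyphal growth, read with an inverted microscope.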

Aspergillus nidulans = experiment: Antimicrobial activity against Aspergillus nidulans by broth microdilution method; procedure, shortened: as §1
Rhizopus arrhizus = experiment: Antimicrobial activity against Rhizopus oryzae by broth microdilution method
Procedure, shortened: (§2)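 Filamentous fungus clinical isolates tested by the AFST-EUCAST reference broth microdilution method for moulds. For echinocandins, the endpoint was the minimum effective concentration: the lowest drug concentration giving aberrant hyphal growth, read with an inverted microscope.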

Phialemonium curvatum = experiment: Antimicrobial activity against Phialemonium curvatum by broth microdilution method; settings: Thyridium curvatum; procedure, shortened: as §2
Aspergillus ochraceus = experiment: Antimicrobial activity against Aspergillus ochraceus by broth microdilution method; procedure, shortened: as §1
Fusarium oxysporum = experiment: Antimicrobial activity against Fusarium oxysporum by broth microdilution method; procedure, shortened: as §1
Aureobasidium pullulans = experiment: Antimicrobial activity against Aureobasidium pullulans by broth microdilution method
[1] = tested on: Cunninghamella bertholletiae; experiment: Antimicrobial activity against Cunninghamella bertholletiae by broth microdilution method; procedure, shortened: as §1
Hortaea werneckii = experiment: Antimicrobial activity against Hortaea werneckii by broth microdilution method
[2] = tested on: Scopulariopsis brevicaulis; experiment: Antimicrobial activity against Scopulariopsis brevicaulis by broth microdilution method; procedure, shortened: as §2
Aspergillus ustus = experiment: Antimicrobial activity against Aspergillus ustus by broth microdilution method; procedure, shortened: as §1
Fusarium verticillioides = experiment: Antimicrobial activity against Fusarium verticillioides by broth microdilution method; procedure, shortened: as §2
Lecythophora hoffmannii = experiment: Antimicrobial activity against Lecythophora hoffmannii by broth microdilution method; settings: Coniochaeta hoffmannii; procedure, shortened: as §2
Diutina rugosa = experiment: Antimicrobial activity against Candida rugosa by broth microdilution method
Procedure, shortened: (§3)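 Clinical isolates from human patients, tested by broth microdilution using the AFST-EUCAST reference procedure for fermentative yeasts. The MIC was read per that reference method.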

Fusarium solani = experiment: Antimicrobial activity against Fusarium solani by broth microdilution method; procedure, shortened: as §2
Kluyveromyces marxianus = experiment: Antimicrobial activity against Candida kefyr by broth microdilution method; procedure, shortened: as §3
Torulaspora delbrueckii = experiment: Antimicrobial activity against Candida coliculosa by broth microdilution method; procedure, shortened: as §3
Fusarium equiseti = experiment: Antimicrobial activity against Fusarium equiseti by broth microdilution method; procedure, shortened: as §1
Penicillium = experiment: Antimicrobial activity against Penicillium spp. by broth microdilution method; procedure, shortened: as §2
Ustilago = experiment: Antimicrobial activity against Ustilago spp by broth microdilution method
Lewia infectoria = experiment: Antimicrobial activity against Alternaria infectoria by broth microdilution method; procedure, shortened: as §1
Trichosporon inkin = experiment: Antimicrobial activity against Trichosporon inkin by broth microdilution method
Procedure, shortened: (§4)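 Nonfermentative yeast clinical isolates (Rhodotorula, Trichosporon) tested by broth microdilution. The EUCAST yeast recommendations were followed strictly, with one minor modification to improve growth. MIC was read as the endpoint.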

Rhodotorula glutinis = experiment: Antimicrobial activity against Rhodotorula glutinis by broth microdilution method; procedure, shortened: as §4
Scytalidium hyalinum = experiment: Antimicrobial activity against Scytalidium hyalinum by broth microdilution method; settings: Neoscytalidium hyalinum; procedure, shortened: as §2
Trichosporon domesticum = experiment: Antimicrobial activity against Trichosporon mycotoxinivorans by broth microdilution method; settings: Apiotrichum domesticum
Procedure, shortened: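 Spanish human clinical isolates were tested as nonfermentative yeasts by broth microdilution. The method strictly followed the EUCAST recommendations, with a minor modification to improve growth, and the read-out was the MIC.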

Fusarium proliferatum = experiment: Antimicrobial activity against Fusarium proliferatum by broth microdilution method; procedure, shortened: as §1
[3] = tested on: Meyerozyma guilliermondii; experiment: Antimicrobial activity against Candida guilliermondii by broth microdilution method; procedure, shortened: as §3
[4] = tested on: Cryptococcus deneoformans; experiment: Antimicrobial activity against Cryptococcus neoformans var. neoformans by broth microdilution method
Procedure, shortened: (§5)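 Clinical isolates of nonfermentative yeasts, tested by broth microdilution following EUCAST recommendations. The only change from that method was a minor modification to improve growth.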

Naganishia albida = experiment: Antimicrobial activity against Cryptococcus albidus by broth microdilution method; procedure, shortened: as §5
Clavispora lusitaniae = experiment: Antimicrobial activity against Candida lusitaniae by broth microdilution method; procedure, shortened: as §3
Aspergillus flavus = experiment: Antimicrobial activity against Aspergillus flavus by broth microdilution method; procedure, shortened: as §1
Exophiala dermatitidis = experiment: Antimicrobial activity against Exophiala dermatitidis by broth microdilution method
Fusarium reticulatum = experiment: Antimicrobial activity against Fusarium reticulatum by broth microdilution method; procedure, shortened: as §2
Aspergillus glaucus = experiment: Antimicrobial activity against Aspergillus glaucus by broth microdilution method; procedure, shortened: as §1
[5] = tested on: Kazachstania pintolopesii; experiment: Antimicrobial activity against Candida pintolopesii by broth microdilution method; settings: Arxiozyma pintolopesii; procedure, shortened: as §3
Aspergillus terreus = experiment: Antimicrobial activity against Aspergillus terreus by broth microdilution method; procedure, shortened: as §1
[Candida] intermedia = Antimicrobial activity against Candida intermedia by broth microdilution method; settings: Sungouiella intermedia; procedure, shortened: as §3
Rhodotorula mucilaginosa = experiment: Antimicrobial activity against Rhodotorula mucilaginosa by broth microdilution method; procedure, shortened: as §4
Fennellia nivea = experiment: Antimicrobial activity against Aspergillus niveus by broth microdilution method; procedure, shortened: as §1
Candida tropicalis = experiment: Antimicrobial activity against Candida tropicalis by broth microdilution method; procedure, shortened: as §3
Candida orthopsilosis = experiment: Antimicrobial activity against Candida orthopsilosis by broth microdilution method; settings: Lodderomyces orthopsilosis; procedure, shortened: as §3
Mucor = experiment: Antimicrobial activity against Mucor spp.by broth microdilution method; procedure, shortened: as §2
Coprinellus domesticus = experiment: Antimicrobial activity against Hormographiella verticillata by broth microdilution method; procedure, shortened: as §2
Scedosporium apiospermum = experiment: Antimicrobial activity against Scedosporium apiospermum by broth microdilution method; procedure, shortened: as §2

CCC(C)n1ncn(-c2ccc(N3CCN(c4ccc(OCC5COC(Cn6cncn6)(c6ccc(Cl)cc6Cl)O5)cc4)CC3)cc2)c1=O (stereo not drawn) [ITRACONAZOLE]
MIC50 (Acremonium sp.): > 8 µg/mL | MIC90 (Acremonium sp.): > 8 µg/mL | MIC50 (Aspergillus nidulans): 0.25 µg/mL (≈ 0.354 µM) | MIC90 (Aspergillus nidulans): 0.5 µg/mL (≈ 0.709 µM) | MIC50 (Rhizopus arrhizus): 4 µg/mL (≈ 5.67 µM) | MIC90 (Rhizopus arrhizus): > 8 µg/mL | MIC50 (Phialemonium curvatum): > 8 µg/mL | MIC90 (Phialemonium curvatum): > 8 µg/mL | MIC50 (Aspergillus ochraceus): 0.5 µg/mL (≈ 0.709 µM) | MIC90 (Aspergillus ochraceus): > 8 µg/mL | MIC50 (Fusarium oxysporum): > 8 µg/mL | MIC90 (Fusarium oxysporum): > 8 µg/mL | MIC50 (Aureobasidium pullulans): 0.12 µg/mL (≈ 0.17 µM) | MIC90 (Aureobasidium pullulans): > 8 µg/mL | MIC50 [1]: > 8 µg/mL | MIC90 [1]: > 8 µg/mL | MIC50 (Hortaea werneckii): 0.12 µg/mL (≈ 0.17 µM) | MIC90 (Hortaea werneckii): > 8 µg/mL | MIC50 [2]: > 8 µg/mL | MIC90 [2]: > 8 µg/mL | MIC50 (Aspergillus ustus): 0.5 µg/mL (≈ 0.709 µM) | MIC90 (Aspergillus ustus): > 8 µg/mL | MIC50 (Fusarium verticillioides): > 8 µg/mL | MIC90 (Fusarium verticillioides): > 8 µg/mL | MIC50 (Lecythophora hoffmannii): 0.12 µg/mL (≈ 0.17 µM) | MIC90 (Lecythophora hoffmannii): > 8 µg/mL | MIC50 (Diutina rugosa): 0.12 µg/mL (≈ 0.17 µM) | MIC90 (Diutina rugosa): > 8 µg/mL | MIC50 (Fusarium solani): > 8 µg/mL | MIC90 (Fusarium solani): > 8 µg/mL | MIC50 (Kluyveromyces marxianus): 0.02 µg/mL (≈ 0.0283 µM) | MIC90 (Kluyveromyces marxianus): 0.06 µg/mL (≈ 0.085 µM) | MIC50 (Torulaspora delbrueckii): 0.12 µg/mL (≈ 0.17 µM) | MIC90 (Torulaspora delbrueckii): > 8 µg/mL | MIC50 (Fusarium equiseti): > 8 µg/mL | MIC90 (Fusarium equiseti): > 8 µg/mL | MIC50 (Penicillium): 0.5 µg/mL (≈ 0.709 µM) | MIC90 (Penicillium): > 8 µg/mL | MIC50 (Ustilago): 0.5 µg/mL (≈ 0.709 µM) | MIC90 (Ustilago): > 8 µg/mL | MIC50 (Lewia infectoria): 2 µg/mL (≈ 2.83 µM) | MIC90 (Lewia infectoria): > 8 µg/mL | MIC50 (Trichosporon inkin): 0.12 µg/mL (≈ 0.17 µM) | MIC90 (Trichosporon inkin): 0.25 µg/mL (≈ 0.354 µM) | MIC50 (Rhodotorula glutinis): 0.5 µg/mL (≈ 0.709 µM) | MIC90 (Rhodotorula glutinis): > 8 µg/mL | MIC50 (Scytalidium hyalinum): 0.12 µg/mL (≈ 0.17 µM) | MIC90 (Scytalidium hyalinum): > 8 µg/mL | MIC50 (Trichosporon domesticum): 0.5 µg/mL (≈ 0.709 µM) | MIC90 (Trichosporon domesticum): > 8 µg/mL | MIC50 (Fusarium proliferatum): > 8 µg/mL | MIC90 (Fusarium proliferatum): > 8 µg/mL | MIC50 [3]: 0.25 µg/mL (≈ 0.354 µM) | MIC90 [3]: > 8 µg/mL | MIC50 [4]: 0.12 µg/mL (≈ 0.17 µM) | MIC90 [4]: 0.5 µg/mL (≈ 0.709 µM) | MIC50 (Naganishia albida): 0.5 µg/mL (≈ 0.709 µM) | MIC90 (Naganishia albida): > 8 µg/mL | MIC50 (Clavispora lusitaniae): 0.02 µg/mL (≈ 0.0283 µM) | MIC90 (Clavispora lusitaniae): 0.03 µg/mL (≈ 0.0425 µM) | MIC50 (Aspergillus flavus): 0.25 µg/mL (≈ 0.354 µM) | MIC90 (Aspergillus flavus): 0.5 µg/mL (≈ 0.709 µM) | MIC50 (Exophiala dermatitidis): 0.12 µg/mL (≈ 0.17 µM) | MIC90 (Exophiala dermatitidis): > 8 µg/mL | MIC50 (Fusarium reticulatum): > 8 µg/mL | MIC90 (Fusarium reticulatum): > 8 µg/mL | MIC50 (Aspergillus glaucus): 0.5 µg/mL (≈ 0.709 µM) | MIC90 (Aspergillus glaucus): > 8 µg/mL | MIC50 [5]: 0.12 µg/mL (≈ 0.17 µM) | MIC90 [5]: > 8 µg/mL | MIC50 (Aspergillus terreus): 0.25 µg/mL (≈ 0.354 µM) | MIC90 (Aspergillus terreus): 0.5 µg/mL (≈ 0.709 µM) | MIC50 ([Candida] intermedia): 0.12 µg/mL (≈ 0.17 µM) | MIC90 ([Candida] intermedia): > 8 µg/mL | MIC50 (Rhodotorula mucilaginosa): 8 µg/mL (≈ 11.3 µM) | MIC90 (Rhodotorula mucilaginosa): > 8 µg/mL | MIC50 (Fennellia nivea): 0.5 µg/mL (≈ 0.709 µM) | MIC90 (Fennellia nivea): > 8 µg/mL | MIC50 (Candida tropicalis): 0.02 µg/mL (≈ 0.0283 µM) | MIC90 (Candida tropicalis): 0.06 µg/mL (≈ 0.085 µM) | MIC50 (Candida orthopsilosis): 0.12 µg/mL (≈ 0.17 µM) | MIC90 (Candida orthopsilosis): > 8 µg/mL | MIC50 (Mucor): > 8 µg/mL | MIC90 (Mucor): > 8 µg/mL | MIC50 (Coprinellus domesticus): > 8 µg/mL | MIC90 (Coprinellus domesticus): > 8 µg/mL | MIC50 (Scedosporium apiospermum): 1 µg/mL (≈ 1.42 µM) | MIC90 (Scedosporium apiospermum): > 8 µg/mL
